ChEMBL document CHEMBL3600323, “Structure-Activity and Structure-Property Relationship and Exploratory in Vivo Evaluation of the Nanomolar Keap1-Nrf2 Protein-Protein Interaction Inhibitor” (J Med Chem, 2015)
Values after ≈ are worked out from the molar mass of the structure shown. Active and inactive are the calls of the source. The rule behind the calls is not given here.

Experiments:
Keap1/Nrf2 = Keap1/Nrf2 (Homo sapiens, UniProt Q14145); test: Inhibition of Keap1 Kelch domain-Nrf2 ETGE (unknown origin) protein-protein interaction incubated for 30 mins by fluorescence polarization competition assay
Chain of Keap1/Nrf2 (Q16236 whole entry, the tested form may be a part): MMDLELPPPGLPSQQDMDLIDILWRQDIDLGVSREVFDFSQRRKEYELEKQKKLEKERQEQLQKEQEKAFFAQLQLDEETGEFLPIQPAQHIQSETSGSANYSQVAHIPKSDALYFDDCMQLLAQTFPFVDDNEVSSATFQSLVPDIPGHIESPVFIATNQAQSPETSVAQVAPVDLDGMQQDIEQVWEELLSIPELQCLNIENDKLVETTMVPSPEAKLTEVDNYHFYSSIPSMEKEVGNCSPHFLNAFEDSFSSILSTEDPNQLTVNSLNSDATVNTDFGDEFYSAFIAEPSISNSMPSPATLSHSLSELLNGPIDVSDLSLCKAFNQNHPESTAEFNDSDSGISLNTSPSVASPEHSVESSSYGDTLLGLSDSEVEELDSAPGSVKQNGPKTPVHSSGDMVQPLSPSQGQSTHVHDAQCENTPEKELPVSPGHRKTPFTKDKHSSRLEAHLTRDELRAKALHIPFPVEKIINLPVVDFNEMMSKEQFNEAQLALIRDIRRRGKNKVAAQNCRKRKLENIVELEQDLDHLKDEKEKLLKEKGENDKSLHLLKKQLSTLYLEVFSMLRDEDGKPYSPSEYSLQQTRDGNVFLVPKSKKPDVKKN
Chain of Keap1/Nrf2 (Q14145 whole entry, the tested form may be a part): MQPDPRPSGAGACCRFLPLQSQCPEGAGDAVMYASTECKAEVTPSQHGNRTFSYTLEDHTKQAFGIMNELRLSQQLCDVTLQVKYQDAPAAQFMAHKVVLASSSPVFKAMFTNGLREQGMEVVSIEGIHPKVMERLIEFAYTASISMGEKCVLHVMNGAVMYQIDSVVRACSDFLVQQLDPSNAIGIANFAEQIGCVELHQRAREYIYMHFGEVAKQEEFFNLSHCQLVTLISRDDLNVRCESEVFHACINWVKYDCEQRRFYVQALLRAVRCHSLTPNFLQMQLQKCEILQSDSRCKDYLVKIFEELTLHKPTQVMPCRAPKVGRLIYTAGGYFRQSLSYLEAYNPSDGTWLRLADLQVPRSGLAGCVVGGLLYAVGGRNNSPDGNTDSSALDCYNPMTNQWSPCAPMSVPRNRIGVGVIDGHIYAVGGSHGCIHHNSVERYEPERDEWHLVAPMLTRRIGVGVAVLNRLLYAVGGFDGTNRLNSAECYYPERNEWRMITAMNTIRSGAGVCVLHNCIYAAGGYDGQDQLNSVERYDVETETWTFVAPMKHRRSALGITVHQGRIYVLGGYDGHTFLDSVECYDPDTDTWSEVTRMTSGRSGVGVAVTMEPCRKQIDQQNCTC

[1] = Solubility of the compound; format: physicochemical
Outline: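 Intrinsic solubility determined by the pH-metric method, a potentiometric acid−base titration, using the pSOL model.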

[2] = Lipophilicity, log D of the compound; format: physicochemical; settings: octanol/water
Outline: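 log D at pH 7.4 measured by Avdeef−Bucher potentiometric titration on a Gemini Profiler instrument.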

Mus musculus [3] = test: Anti-inflammatory in LPS-challenged C57BL/6 mouse model of acute inflammation assessed as reduction in TNFalpha level at 10 mg/kg, ip for 3 days pre-treated for 3 days followed by LPS challenge 24 hrs after last dose and measured 5 hrs post LPS challenge by ELISA method; format: functional, organism-based
Outline: (§1)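 Female C57BL/6 mice (12−16 weeks), randomised, n = 10 per group; single daily IP injection on days −3, −2, −1, then 300 μg LPS IP 24 h after the last dose (day 0). Controls were saline-only and saline plus LPS, with dexamethasone 10 mg/kg/day as positive control. Sera taken 5 h post-LPS; plasma frozen at −20 °C and cytokines read by double-sandwich ELISA; mean ± SEM.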

Mus musculus [4] = test: Anti-inflammatory in LPS-challenged C57BL/6 mouse model of acute inflammation assessed as reduction in IFNgamma level at 10 mg/kg, ip for 3 days pre-treated for 3 days followed by LPS challenge 24 hrs after last dose and measured 5 hrs post LPS challenge by ELISA method; format: functional, organism-based; outline: as §1
Mus musculus [5] = test: Anti-inflammatory in LPS-challenged C57BL/6 mouse model of acute inflammation assessed as reduction in IL6 level at 10 mg/kg, ip for 3 days pre-treated for 3 days followed by LPS challenge 24 hrs after last dose and measured 5 hrs post LPS challenge by ELISA method; format: functional, organism-based; outline: as §1
Mus musculus [6] = test: Anti-inflammatory in LPS-challenged C57BL/6 mouse model of acute inflammation assessed as reduction in IL12 level at 10 mg/kg, ip for 3 days pre-treated for 3 days followed by LPS challenge 24 hrs after last dose and measured 5 hrs post LPS challenge by ELISA method; format: functional, organism-based; outline: as §1
Mus musculus [7] = test: Anti-inflammatory in LPS-challenged C57BL/6 mouse model of acute inflammation assessed as reduction in IL17 level at 10 mg/kg, ip for 3 days pre-treated for 3 days followed by LPS challenge 24 hrs after last dose and measured 5 hrs post LPS challenge by ELISA method; format: functional, organism-based; outline: as §1
Mus musculus [8] = test: Toxicity in LPS-challenged C57BL/6 mouse model of acute inflammation at 10 mg/kg, ip for 3 days pre-treated for 3 days followed by LPS challenge 24 hrs after last dose and measured 5 hrs post LPS challenge; format: organism-based; settings: in vivo
Outline: (§2)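 Female C57BL/6 mice (12−16 weeks), n = 10 per group, dosed IP once daily on days −3 to −1, then challenged with 300 μg LPS IP 24 h after the last dose. Body weight and signs of acute toxicity were monitored during the pretreatment period.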

Mus musculus [9] = test: Toxicity in LPS-challenged C57BL/6 mouse model of acute inflammation at 80 mg/kg, ip for 3 days pre-treated for 3 days followed by LPS challenge 24 hrs after last dose and measured 5 hrs post LPS challenge; format: organism-based; settings: in vivo; outline: as §2
Mus musculus [10] = test: Toxicity in LPS-challenged C57BL/6 mouse model of acute inflammation assessed as changes in body weight at 10 mg/kg, ip for 3 days pre-treated for 3 days followed by LPS challenge 24 hrs after last dose and measured 5 hrs post LPS challenge; format: organism-based; settings: in vivo; outline: as §2
Mus musculus [11] = test: Toxicity in LPS-challenged C57BL/6 mouse model of acute inflammation assessed as changes in body weight at 80 mg/kg, ip for 3 days pre-treated for 3 days followed by LPS challenge 24 hrs after last dose and measured 5 hrs post LPS challenge; format: organism-based; settings: in vivo; outline: as §2

Row | SMILES | IC50 (Keap1/Nrf2) [nM] | solubility ([1]; read-out: solubility) [µg/mL] | logD [2] | other results
1 | O=C(O)CN(c1ccc(N(CC(=O)O)S(=O)(=O)c2ccc(F)cc2)c2ccccc12)S(=O)(=O)c1ccc(F)cc1 | 54.3 | 3800 (≈ 6430 µM) | 1.16 | –
2 | O=C(O)CN(c1ccc(N(CC(=O)O)S(=O)(=O)c2ccccc2)c2ccccc12)S(=O)(=O)c1ccccc1 | 34.3 | 183 (≈ 330 µM) | 0.45 | –
3 | Cc1cc(C)c(S(=O)(=O)N(CC(=O)O)c2ccc(N(CC(=O)O)S(=O)(=O)c3c(C)cc(C)cc3C)c3ccccc23)c(C)c1 | 979 | 20 (≈ 31.3 µM) | 3.44 | –
4 | COc1cccc(S(=O)(=O)N(CC(=O)O)c2ccc(N(CC(=O)O)S(=O)(=O)c3cccc(OC)c3)c3ccccc23)c1 | 66.1 | 16 (≈ 26 µM) | 0.89 | –
5 | Cc1ccc(S(=O)(=O)N(CC(=O)O)c2ccc(N(CC(=O)O)S(=O)(=O)c3ccc(C)cc3)c3ccccc23)cc1 | 18.1 | 248 (≈ 426 µM) | 0.93 | –
6 | COc1ccc(S(=O)(=O)N(CC(=O)O)c2ccc(N(CC(=O)O)S(=O)(=O)c3ccc(OC)cc3)c3ccccc23)cc1 | – | 388 (≈ 631 µM) | – | –
7 | CC(C)(C)c1ccc(S(=O)(=O)N(CC(=O)O)c2ccc(N(CC(=O)O)S(=O)(=O)c3ccc(C(C)(C)C)cc3)c3ccccc23)cc1 | 50.2 | 1.6 (≈ 2.4 µM) | 5.2 | –
8 | COc1ccc(S(=O)(=O)N(CC(=O)O)c2ccc(N(CC(=O)O)S(=O)(=O)c3ccc(OC)cc3)cc2)cc1 | 1450 | – | – | –
9 | O=C(O)CN(c1ccc(N(CC(=O)O)S(=O)(=O)c2cccc3ccccc23)c2ccccc12)S(=O)(=O)c1cccc2ccccc12 | 47.4 | 5 (≈ 7.64 µM) | 3.9 | –
10 | O=C(O)CN(c1ccc(N(CC(=O)O)S(=O)(=O)c2ccc(OC(F)(F)F)cc2)c2ccccc12)S(=O)(=O)c1ccc(OC(F)(F)F)cc1 | 179 | 12.3 (≈ 17 µM) | 0.93 | –
11 | Cc1ccc(S(=O)(=O)N(CC(=O)O)c2ccc(N(CC(=O)O)S(=O)(=O)c3ccc(C)cc3)cc2)cc1 | 966 | – | – | –
12 | COc1ccc(S(=O)(=O)N(CC(=O)O)c2cc(C)c(N(CC(=O)O)S(=O)(=O)c3ccc(OC)cc3)cc2C)cc1 | 10200 | – | – | –
13 | O=C(O)CN(c1ccc(N(CC(=O)O)S(=O)(=O)c2ccc(Cl)cc2)c2ccccc12)S(=O)(=O)c1ccc(Cl)cc1 | 42.3 | 1200 (≈ 1920 µM) | 2.11 | –
14 | COc1ccc(S(=O)(=O)N(CC(=O)O)c2ccc(N(CC(=O)O)S(=O)(=O)c3ccc(OC)cc3)c(C)c2)cc1 | 1670 | – | – | –
15 | CCCCc1ccc(S(=O)(=O)N(CC(=O)O)c2ccc(N(CC(=O)O)S(=O)(=O)c3ccc(CCCC)cc3)c3ccccc23)cc1 | 42.2 | – | 1.89 | solubility [1]: 0.006 µg/mL (≈ 0.009 µM)
16 | N#Cc1ccc(S(=O)(=O)N(CC(=O)O)c2ccc(N(CC(=O)O)S(=O)(=O)c3ccc(C#N)cc3)c3ccccc23)cc1 | 118 | 1100 (≈ 1820 µM) | 0.65 | –
17 | C[C@@H]1C[C@H]2[C@@H]3CCC4=CC(=O)C=C[C@]4(C)[C@@]3(F)[C@@H](O)C[C@]2(C)[C@@]1(O)C(=O)CO | – | – | – | inhibition (Mus musculus [3]): Active; inhibition (Mus musculus [4]): Active; inhibition (Mus musculus [5]): Active; inhibition (Mus musculus [6]): Active; inhibition (Mus musculus [7]): Active
18 | O=C(O)CN(c1ccc(N(CC(=O)O)S(=O)(=O)c2ccc(C(F)(F)F)cc2)c2ccccc12)S(=O)(=O)c1ccc(C(F)(F)F)cc1 | 122 | 12.3 (≈ 17.8 µM) | 2.81 | –
19 | CC(=O)Nc1ccc(S(=O)(=O)N(CC(=O)O)c2ccc(N(CC(=O)O)S(=O)(=O)c3ccc(NC(C)=O)cc3)c3ccccc23)cc1 | – | 5000 (≈ 7480 µM) | 1.02 | Activity (Mus musculus [8]): Non-toxic; Activity (Mus musculus [9]): Non-toxic; Activity (Mus musculus [10]): Non-toxic; Activity (Mus musculus [11]): Non-toxic
20 | COc1ccc(S(=O)(=O)N(CC(=O)O)c2cccc3c(N(CC(=O)O)S(=O)(=O)c4ccc(OC)cc4)cccc23)cc1 | 1860 | – | – | –
21 | COc1ccc(S(=O)(=O)N(CC(=O)O)c2ccc(N(CC(=O)O)S(=O)(=O)c3ccc(OC)cc3)c(OC)c2)cc1 | 602 | – | – | –
22 | O=C(O)CN(c1ccc(N(CC(=O)O)S(=O)(=O)c2ccc(Br)cc2)c2ccccc12)S(=O)(=O)c1ccc(Br)cc1 | 36.5 | 5.7 (≈ 8 µM) | 4.29 | –
